Measured values published in ChEMBL document CHEMBL4613248, “Twelfth-Position Deuteration of Nevirapine Reduces 12-Hydroxy-Nevirapine Formation and Nevirapine-Induced Hepatocyte Death” (J Med Chem, 2020).

Key:
[1] = Drug level in C57BL/6J mouse primary hepatocytes treated with 10 uM NVP assessed as Cytochrome P450-mediated compound formation incubated for 24 hrs by uHPLC-MS analysis; format: ADME, cell-based
Method in brief: (§1)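 Fresh hepatocytes from male C57BL/6J mice (8–13 weeks), ≥85% viable on plating, adhered overnight, then given fresh medium with compound (final 0.1% DMSO vehicle) for 24 h in 12-well format. Culture medium deproteinized with acetonitrile (final 50%), dried, reconstituted in methanol; monooxygenated metabolites (2-, 3-, 12-OH) measured by uHPLC-MS/MS on Orbitrap. Four experimental replicates.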

[2] = Drug level in C57BL/6J mouse primary hepatocytes treated with 10 uM 2-D3NVP assessed as Cytochrome P450-mediated compound formation incubated for 24 hrs by uHPLC-MS analysis; format: ADME, cell-based; conditions: in the assay text read “12-D3NVP” for “2-D3NVP”; method in brief: as §1
[3] = tested on: Cytochrome P450; assay: Drug level in human primary hepatocytes treated with 10 uM NVP assessed as Cytochrome P450-mediated compound formation incubated for 24 hrs by uHPLC-MS analysis; format: ADME, cell-based
Method in brief: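 Cryoplateable pooled human hepatocytes (10 mixed-sex donors per lot, three lots), ≥90% viable on plating, adhered overnight, then dosed in fresh InVitroGRO CP medium with antibiotics (vehicle 0.1% DMSO) for 24 h, 12-well format. Medium extracted by acetonitrile precipitation (final 50%), dried, reconstituted in methanol; 2-, 3- and 12-OH metabolites quantified by uHPLC-MS/MS on Orbitrap.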

[4] = tested on: Cytochrome P450; assay: Drug metabolism in human primary hepatocytes assessed as Cytochrome P450-mediated formation of 2-OHNVP at 10 uM incubated for 24 to 48 hrs by uHPLC-MS analysis; format: ADME, cell-based
Method in brief: (§2)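 Cryoplateable pooled human hepatocytes (10 mixed-sex donors per pool, three lots), adhered overnight, then 10 μM substrate or vehicle (0.1% DMSO) for 24 or 48 h in InVitroGRO CP medium. Medium extracted with 50% acetonitrile, dried, reconstituted in methanol; uHPLC-Orbitrap MS/MS for monooxygenated metabolites, high-resolution MS for O-glucuronide.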

[5] = Plasma concentration in human; format: ADME, cell-free
[6] = Drug metabolism in human assessed as formation of 12-OH-NVP; format: ADME
[7] = Drug metabolism in C57BL/6J mouse primary hepatocytes assessed as Cytochrome P450-mediated formation of 3-OHNVP at 10 uM incubated for 24 hrs by uHPLC-MS analysis; format: ADME, cell-based
Method in brief: (§3)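 Fresh hepatocytes from male C57BL/6J mice (8–13 weeks), adhered overnight, then 10 μM substrate or vehicle (0.1% DMSO) for 24 h. Medium extracted with acetonitrile (50% final), dried, reconstituted in methanol; uHPLC-Orbitrap targeted SIM plus PRM (monooxygenated metabolites) or high-resolution ions (O-glucuronides, 459.1510/462.1700 ±5 ppm); four experimental replicates.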

[8] = Drug metabolism in C57BL/6J mouse primary hepatocytes assessed as Cytochrome P450-mediated formation of 8-OHNVP at 10 uM incubated for 24 hrs by uHPLC-MS analysis; format: ADME, cell-based; method in brief: as §3
[9] = tested on: Cytochrome P450; assay: Drug metabolism in human liver microsomes assessed as Cytochrome P450-mediated formation of 2-OHNVP formation at 5 to 400 uM in presence of NADPH regenerating reagents by uHPLC-MS/MS analysis; format: ADME
Method in brief: (§4)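 Pooled human liver microsomes (2.5 mg/mL) with NADPH-regenerating system, substrate 5–400 μM, 30 min at 37 °C, 0.1% DMSO (0.2% at 400 μM); 2- and 3-OH metabolites by uHPLC-MS/MS Orbitrap; three replicates, mean ± SD.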

[10] = tested on: Cytochrome P450; assay: Drug metabolism in human primary hepatocytes assessed as Cytochrome P450-mediated formation of 3-OHNVP at 10 uM incubated for 24 to 48 hrs by uHPLC-MS analysis; format: ADME, cell-based; method in brief: as §2
[11] = tested on: Cytochrome P450; assay: Drug metabolism in human liver microsomes assessed as Cytochrome P450-mediated formation of 12-OHNVP by measuring Kcat/Km ratio in presence of NADPH regenerating reagents by uHPLC-MS/MS analysis
Method in brief: (§5)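 Pooled human liver microsomes (2.5 mg/mL) in potassium phosphate; substrate (1–400 μM) prewarmed 5 min at 37 °C with NADPH-regenerating system, started with microsomes, 30 min at 37 °C. 12-OH product quantified by uHPLC-MS/MS Orbitrap against 12-OHNVP standard curve made in microsomes without NADPH. Kcat/Km taken as slope of linear rate vs substrate fit at nonsaturating 0–50 μM.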

[12] = tested on: Cytochrome P450; assay: Drug metabolism in human liver microsomes assessed as Cytochrome P450-mediated formation of 12-OHNVP at 1 to 400 uM in presence of NADPH regenerating reagents by uHPLC-MS/MS analysis; format: ADME; method in brief: as §5
[13] = Drug metabolism in human primary hepatocytes assessed as O-GlucNVP metabolite formation at 10 uM incubated for 24 hrs by uHPLC-MS analysis; format: ADME, cell-based, Hepatocyte; method in brief: as §2
[14] = Drug metabolism in C57BL/6J mouse primary hepatocytes assessed as 12-O-GlucD2NVP metabolite formation at 10 uM incubated for 24 hrs by uHPLC-MS analysis; format: ADME, cell-based, Hepatocyte; method in brief: as §3
[15] = tested on: Cytochrome P450; assay: Drug metabolism in human liver microsomes assessed as Cytochrome P450-mediated formation of 3-OHNVP formation at 5 to 400 uM in presence of NADPH regenerating reagents by uHPLC-MS/MS analysis; format: ADME; method in brief: as §4
[16] = Drug metabolism in C57BL/6J mouse primary hepatocytes assessed as Cytochrome P450-mediated formation of 2-OHNVP at 10 uM incubated for 24 hrs by uHPLC-MS analysis; format: ADME, cell-based; method in brief: as §3
[17] = Drug metabolism in C57BL/6J mouse primary hepatocytes assessed as O-GlucNVP metabolite formation at 10 uM incubated for 24 hrs by uHPLC-MS analysis; format: ADME, cell-based, Hepatocyte; method in brief: as §3
[18] = tested on: Hepatocyte; assay: Toxicity in C57BL/6J mouse primary hepatocytes assessed as reduction in cell viability by measuring EtBr-positive cell nuclei level at 400 uM incubated for 8 hrs by EtBr/AcrO staining based assay (reference value: 19%)
Method in brief: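 Fresh male C57BL/6J mouse hepatocytes on collagen-coated coverslips, 400 μM compound or vehicle (0.2% DMSO) for 8 h; 10 μM staurosporine as positive control. Ethidium bromide/acridine orange costaining, imaging, percentage of EtBr-positive nuclei scored as dead cells; unpaired two-tailed t test.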

[19] = Drug metabolism in C57BL/6J mouse primary hepatocytes assessed as Cytochrome P450-mediated formation of 12-OHNVP at 10 uM incubated for 24 hrs by uHPLC-MS analysis; format: ADME, cell-based; method in brief: as §3

O=C1Nc2c(CO)ccnc2N(C2CC2)c2ncccc21
Drug uptake [1]: Metabolite_Detected

[2H]C([2H])([2H])c1c(O)cnc2c1NC(=O)c1cccnc1N2C1CC1
Drug uptake [2]: Metabolite_Detected

Cc1c(O)cnc2c1NC(=O)c1cccnc1N2C1CC1
Drug uptake [1]: Metabolite_Detected
Drug uptake [3]: Metabolite_Detected

[2H]C([2H])([2H])c1cc(O)nc2c1NC(=O)c1cccnc1N2C1CC1
Drug uptake [2]: Metabolite_Detected

[2H]C([2H])(O)c1ccnc2c1NC(=O)c1cccnc1N2C1CC1
Drug uptake [2]: Metabolite_Detected

Cc1cc(O)nc2c1NC(=O)c1cccnc1N2C1CC1
Drug uptake [1]: Metabolite_Detected
Drug uptake [3]: Metabolite_Detected

Cc1ccnc2c1NC(=O)c1cccnc1N2C1CC1 [NEVIRAPINE]
Drug metabolism [4]: Metabolite_Detected
concentration [5]: 16 µM
Drug metabolism [6]: 1.3 µM
Drug metabolism [7]: Metabolite_Detected
Drug metabolism [8]: Metabolite_Notdetected
Drug metabolism [9]: Metabolite_Detected
Drug metabolism [10]: Metabolite_Detected
Kcat/Km [11]: 1.4 M⁻¹ s⁻¹
Drug metabolism [12]: Metabolite_Detected
Drug metabolism [13]: Metabolite_Detected
Drug metabolism [14]: Metabolite_Notdetected
Drug metabolism [15]: Metabolite_Detected
Drug metabolism [16]: Metabolite_Detected
Drug metabolism [17]: Metabolite_Detected
Activity [18]: 52.6%
Drug metabolism [19]: Metabolite_Detected
